We go through 5 molecules from ChEMBL document CHEMBL4831535, “Reducing the Toxicity of Designer Aminoglycosides as Nonsense Mutation Readthrough Agents for Therapeutic Targets” (ACS Med Chem Lett, 2021).

Common to all, as to format: cell-based
Data set [1] has as its system Premature termination codon. Briefly: Induction of read through activity at TP53 R213X mutant premature termination codon in human DMS-114 cells assessed as increase in production of full length p53 at up to 500 ug/ml measured after 48 hrs by capillary electrophoresis western analysis. To be noted: dose microg/ml <=500, time 48.0 hrs. The gist of the method: (§1)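 DMS-114 cells exposed to a range of concentrations for 48 h. Full-length and truncated p53 measured by capillary electrophoresis western analysis, with vinculin as loading control. Full-length p53 expressed as a normalized percent amount.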

The subject of data set [2] is DMS-114. Briefly: Cytotoxicity against human DMS-114 cells assessed as reduction in cell viability at up tp 500 ug/ml. To be noted: dose 500 µg/ml.
Data set [3] has as its system Premature termination codon. Briefly: Induction of read through activity at TP53 R213X mutant premature termination codon in human DMS-114 cells assessed as increase in production of full length p53 at 500 ug/ml measured after 48 hrs by capillary electrophoresis western analysis relative to control. The note with it: dose 500.0 µg/ml. The method, boiled down:
as §1

For data set [4], the system named is Fibroblast. Briefly: Cytotoxicity against human fibroblast assessed as reduction in cell viability at up to 0.5 mg/ml measured after 48 hrs by fluorescent live-cell promega ApoLive-glo multiplex assay. The method, boiled down:
(§2)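 Wild-type fibroblasts exposed to a range of concentrations for 48 h. Cell viability read out with the ApoLive-Glo Multiplex Assay.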

Data set [5] has as its system Premature termination codon. Briefly: Induction of read through activity at TP53 R213X mutant premature termination codon in human DMS-114 cells assessed as increase in production of full length p53 at 125 ug/ml measured after 48 hrs by capillary electrophoresis western analysis. The note with it: dose 125.0 µg/ml. The method, boiled down:
as §1

The test system of data set [6] is Fibroblast. Briefly: Cytotoxicity against human fibroblast assessed as reduction in cell viability at 1 mg/ml measured after 48 hrs by fluorescent live-cell promega ApoLive-glo multiplex assay relative to control. The gist of the method:
as §2

The test system of data set [7] is DMS-114. Briefly: Cytotoxicity against human DMS-114 cells assessed as reduction in cell viability at 125 ug/ml. The note with it: dose 125 µg/ml.
Data set [8] concerns DMS-114. Briefly: Cytotoxicity against human DMS-114 cells assessed as reduction in cell viability at up to 62 ug/ml. The note with it: dose <=62 µg/ml.
Data set [9] relates to Premature termination codon. Briefly: Induction of read through activity at TP53 R213X mutant premature termination codon in human DMS-114 cells assessed as expression of full length p53 levels at 62 ug/ml measured after 48 hrs by capillary electrophoresis western analysis. To be noted: dose 62.0 µg/ml. The gist of the method: as §1
Data set [10] deals with Premature termination codon. Briefly: Induction of read through activity at TP53 R213X mutant premature termination codon in human DMS-114 cells assessed as increase in production of full length p53 at 31 to 250 ug/ml measured after 48 hrs by capillary electrophoresis western analysis. The note with it: dose 31-250 µg/ml. The method, boiled down:
as §1

Activity calls are given as the source filed them. The calls are words filed in the database; no cut-off is given here.

In the case of `C[C@H](N)[C@H]1O[C@@H](O[C@@H]2[C@@H](O)[C@H](N)C[C@H](N)[C@H]2O[C@H]2O[C@H]([C@@H](C)N)[C@@H](O)[C@H](O)[C@H]2O)[C@H](O)[C@@H]1O`, the result in data set [1] was inactive.

`C[C@H](N)[C@H]1O[C@@H](O[C@@H]2[C@@H](O)[C@H](N)C[C@H](N)[C@H]2O[C@H]2O[C@H]([C@@H](C)O)[C@@H](O)[C@H](O)[C@H]2O)[C@H](O)[C@@H]1O`: the Activity entry in the data set on DMS-114 [2] was “Non-Toxic”; in data set [3], 18%; in the data set on Fibroblast [4], “Non-Toxic”. In [5], the result was Active.

For `C[C@H](N)[C@H]1O[C@@H](O[C@@H]2[C@@H](O)[C@H](N)C[C@H](N)[C@@H]2O[C@H]2O[C@H]([C@@H](C)O)[C@@H](O)[C@H](O)[C@H]2N)[C@H](O)[C@@H]1O`, the Activity is listed as 50% in the data set with Fibroblast [6], “Toxic” in the data set with DMS-114 [7] and “Non-Toxic” with DMS-114 [8]. Further, in [9], the result was Active.

For `C[C@H](N)[C@H]1O[C@@H](O[C@@H]2[C@@H](O)[C@H](N)C[C@H](N)[C@H]2O[C@H]2O[C@H]([C@H](C)O)[C@@H](O)[C@H](O)[C@H]2O)[C@H](O)[C@@H]1O`, the result in [1] was inactive. Also, the Activity entry in the data set with DMS-114 [2] is on record as “Non-Toxic”.

Consider `C[C@H](N)[C@H]1O[C@@H](O[C@@H]2[C@@H](O)[C@H](N)C[C@H](N)[C@H]2O[C@H]2O[C@H]([C@H](O)CO)[C@@H](O)[C@H](O)[C@H]2O)[C@H](O)[C@@H]1O`, for which the result in data set [10] was Active. Besides, the Activity result in the data set with DMS-114 [2] is listed as “Non-Toxic”; in the data set on Fibroblast [6], 15%; in the data set with Fibroblast [4], “Non-Toxic”.
